Assays:
[1] = test system: LNCaP; assay: Cytotoxicity against human LNcaP cells after 48 hrs by SRB assay; assay type: functional; conditions: for CC50: read-out: LC50 (the source's name)
Method in brief: (§1)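 Cells grown in RPMI 1640 with 10% FBS and penicillin/streptomycin at 37 °C and 5% CO₂, trypsinized, then seeded at 5 × 10³/well. After 18 h drug-free attachment, samples in DMSO/EtOH/PBS (0.5:0.5:99) were added for 48 h continuous exposure. Cells were fixed with cold TCA (1 h, 4 °C) and stained with SRB (10 min). Tris-solubilized stain read at 490 nm. Triplicate wells, mean ± SD; GI₅₀ derived.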

[2] = test system: DU-145; assay: Cytotoxicity against human DU145 cells after 48 hrs by SRB assay; assay type: functional, cell-based; conditions: Homo sapiens, DU-145, 48 h; for GI50: read-out: GI50; for CC50: read-out: LC50 (the source's name); method in brief: as §1
[3] = test system: LoVo; assay: Cytotoxicity against human LoVo cells after 48 hrs by SRB assay; assay type: functional; conditions: for CC50: read-out: LC50 (the source's name)
[4] = Cytotoxicity against human HeLa-APL cells after 48 hrs by SRB assay; assay type: functional; method in brief: as §1
[5] = test system: SK-BR-3; assay: Cytotoxicity against human SKBR3 cells after 48 hrs by SRB assay; assay type: functional; conditions: SK-BR-3, 48 h; for GI50: read-out: GI50; for CC50: read-out: LC50 (the source's name); method in brief: as §1
[6] = test system: HeLa; assay: Cytotoxicity against human HeLa cells after 48 hrs by SRB assay; assay type: functional; conditions: for CC50: read-out: LC50 (the source's name); method in brief: as §1
[7] = test system: SK-MEL-28; assay: Cytotoxicity against human SK-MEL-28 cells after 48 hrs by SRB assay; assay type: functional, cell-based; conditions: Homo sapiens, SK-MEL-28, 48 h; for GI50: read-out: GI50; for CC50: read-out: LC50 (the source's name); method in brief: as §1
[8] = test system: HT-29; assay: Cytotoxicity against human HT29 cells after 48 hrs by SRB assay; assay type: functional, cell-based; conditions: Homo sapiens, HT-29, 48 h; for CC50: read-out: LC50 (the source's name); method in brief: as §1
[9] = test system: K562; assay: Cytotoxicity against human K562 cells after 48 hrs by SRB assay; assay type: functional; conditions: K562, 48 h; for CC50: read-out: LC50 (the source's name); method in brief: as §1
[10] = Cytotoxicity against human IGROV cells after 48 hrs by SRB assay; assay type: functional; conditions: for CC50: read-out: LC50 (the source's name); method in brief: as §1
[11] = test system: PANC-1; assay: Cytotoxicity against human PANC1 cells after 48 hrs by SRB assay; assay type: functional; conditions: PANC-1, 48 h; for CC50: read-out: LC50 (the source's name); method in brief: as §1
[12] = test system: LoVo; assay: Cytotoxicity against human doxorubicin resistant LoVo cells after 48 hrs by SRB assay; assay type: functional; conditions: for CC50: read-out: LC50 (the source's name); method in brief: as §1
[13] = test system: A549; assay: Cytotoxicity against human A549 cells after 48 hrs by SRB assay; assay type: functional, cell-based; conditions: Homo sapiens, A549, 48 h; for GI50: read-out: GI50; method in brief: as §1
[14] = Cytotoxicity against human IGROV-ET cells after 48 hrs by SRB assay; assay type: functional; conditions: for CC50: read-out: LC50 (the source's name); method in brief: as §1

## C/C=C1\NC(=O)[C@H](Cc2ccccc2)NC(=O)[C@@H](C(C)C)NC(=O)[C@@H]([C@H](C)CC)NC(=O)[C@H](NC(=O)[C@H](NC(=O)[C@H](CCCCN)NC(=O)[C@H]2CCCN2C(=O)[C@H](NC(=O)[C@@H](NC(=O)[C@@H](NC(=O)[C@H](NC(=O)CCCC(C)C)C(C)C)[C@@H](C)O)C(C)C)C(C)C)[C@H](C)CC)[C@H](C)OC(=O)[C@H](C(C)C)NC1=O
[1]
  GI50: 1330 nM
  TGI: 1150 nM
  CC50: 985 nM
[2]
  TGI: 2440 nM
  GI50: 1290 nM
  CC50: 3170 nM
[3]
  GI50: 426 nM
  TGI: 379 nM
  CC50: 337 nM
[4]
  GI50: 512 nM
  LC50 (concentration giving 50% net cell kill): 757 nM
  TGI: 664 nM
[5]
  TGI: 366 nM
  GI50: 385 nM
  CC50: 351 nM
[6]
  GI50: 910 nM
  TGI: 776 nM
  CC50: 883 nM
[7]
  TGI: 1270 nM
  GI50: 1470 nM
  CC50: 1370 nM
[8]
  GI50: 521 nM
  TGI: 422 nM
  CC50: 340 nM
[9]
  GI50: 9350 nM
  TGI: 14700 nM
  CC50: 4770 nM
[10]
  GI50: 568 nM
  CC50: 5720 nM
[10]; read-out: GI50
  GI50: 562 nM
[11]
  GI50: 5110 nM
  TGI: 4550 nM
  CC50: 2210 nM
[12]
  GI50: 301 nM
  TGI: 280 nM
  CC50: 36.6 nM
[13]
  LC50: 1340 nM
  TGI: 1390 nM
  GI50: 1440 nM
[14]
  GI50: 619 nM
  CC50: 587 nM
[14]; read-out: GI50
  GI50: 645 nM

## C/C=C1\NC(=O)[C@H](Cc2ccccc2)NC(=O)[C@@H](C(C)C)NC(=O)[C@@H]([C@H](C)CC)NC(=O)[C@H](NC(=O)[C@H](NC(=O)[C@H](CCCN)NC(=O)[C@H]2CCCN2C(=O)[C@H](NC(=O)[C@@H](NC(=O)[C@@H](NC(=O)[C@H](NC(=O)CCCC(C)C)C(C)C)[C@@H](C)O)C(C)C)C(C)C)[C@H](C)CC)COC(=O)[C@H](C(C)C)NC1=O
[1]
  GI50: 3370 nM
  TGI: 3360 nM
  CC50: 2140 nM
[2]
  TGI: 5210 nM
  GI50: 5040 nM
  CC50: 5370 nM
[3]
  GI50: 457 nM
  TGI: 513 nM
  CC50: 620 nM
[4]
  GI50: 1930 nM
  LC50 (concentration giving 50% net cell kill): 1320 nM
  TGI: 1650 nM
[5]
  CC50: 610 nM
[6]
  CC50: 1470 nM
[7]
  TGI: 1500 nM
  GI50: 1900 nM
  CC50: 1180 nM
[8]
  GI50: 983 nM
  TGI: 1540 nM
  CC50: 1970 nM
[9]
  CC50: 4460 nM
[10]
  TGI: 25100 nM
  CC50: 33800 nM
[10]; read-out: GI50
  GI50: 16700 nM
[11]
  CC50: 8970 nM
[12]
  GI50: 353 nM
  TGI: 367 nM
  CC50: 384 nM
[13]
  LC50: 1270 nM
  TGI: 1350 nM
  GI50: 1440 nM
[14]
  GI50: 753 nM
  CC50: 663 nM
[14]; read-out: GI50
  GI50: 620 nM

## CC[C@@H](C)[C@@H](NC(=O)[C@H](CCCN)NC(=O)[C@H]1CCCN1C(=O)[C@H](NC(=O)[C@@H](NC(=O)[C@@H](NC(=O)[C@H](NC(=O)CCCC(C)C)C(C)C)[C@@H](C)O)C(C)C)C(C)C)C(=O)N[C@H]1C(=O)N[C@H]([C@H](C)CC)C(=O)N[C@H](C(C)C)C(=O)N[C@@H](Cc2ccccc2)C(=O)NC(C)(C)C(=O)N[C@@H](C(C)C)C(=O)O[C@H]1C
[1]
  CC50: 1390 nM
[2]
  TGI: 1390 nM
  GI50: 1640 nM
  CC50: 1170 nM
[3]
  GI50: 2320 nM
  TGI: 2310 nM
  CC50: 2070 nM
[4]
  GI50: 2790 nM
  LC50 (concentration giving 50% net cell kill): 1430 nM
  TGI: 2800 nM
[5]
  TGI: 1980 nM
  GI50: 2130 nM
  CC50: 777 nM
[6]
  CC50: 1090 nM
[7]
  TGI: 3080 nM
  GI50: 2180 nM
  CC50: 1740 nM
[8]
  GI50: 2350 nM
  TGI: 2120 nM
  CC50: 743 nM
[9]
  CC50: 1930 nM
[10]
  GI50: 790 nM
  CC50: 368 nM
[10]; read-out: GI50
  GI50: 1790 nM
[11]
  CC50: 1770 nM
[12]
  GI50: 1590 nM
  TGI: 1500 nM
  CC50: 456 nM
[13]
  LC50: 1430 nM
[14]
  GI50: 668 nM
  CC50: 423 nM
[14]; read-out: GI50
  GI50: 1080 nM

## C/C=C1\NC(=O)[C@H](Cc2ccccc2)NC(=O)[C@@H](C(C)C)NC(=O)[C@@H]([C@H](C)CC)NC(=O)[C@H](NC(=O)[C@H](NC(=O)[C@H](CCCNC(=O)C(F)(F)F)NC(=O)[C@H]2CCCN2C(=O)[C@H](NC(=O)[C@@H](NC(=O)[C@@H](NC(=O)[C@H](NC(=O)CC[C@@H](C)CC)C(C)C)[C@@H](C)O)C(C)C)C(C)C)[C@H](C)CC)[C@H](C)OC(=O)[C@H](C(C)C)NC1=O
[1]
  GI50: 1460 nM
  TGI: 1990 nM
  CC50: 1410 nM
[2]
  TGI: 1100 nM
  GI50: 1330 nM
  CC50: 898 nM
[3]
  GI50: 311 nM
  TGI: 296 nM
  CC50: 282 nM
[4]
  GI50: 1210 nM
  LC50 (concentration giving 50% net cell kill): 789 nM
  TGI: 963 nM
[5]
  TGI: 190 nM
  GI50: 112 nM
  CC50: 320 nM
[6]
  GI50: 502 nM
  TGI: 463 nM
  CC50: 525 nM
[7]
  TGI: 1540 nM
  GI50: 1910 nM
  CC50: 1220 nM
[8]
  GI50: 266 nM
  TGI: 301 nM
  CC50: 342 nM
[9]
  CC50: 1810 nM
[10]
  GI50: 276 nM
  CC50: 87.5 nM
[10]; read-out: GI50
  GI50: 305 nM
[11]
  CC50: 1660 nM
[12]
  GI50: 276 nM
  TGI: 282 nM
  CC50: 287 nM
[13]
  LC50: 1200 nM
  TGI: 1170 nM
  GI50: 1140 nM
[14]
  GI50: 508 nM
  CC50: 528 nM
[14]; read-out: GI50
  GI50: 489 nM

From ChEMBL document CHEMBL1156597, “Structure-activity relationship of kahalalide F synthetic analogues” (J Med Chem, 2008)
